From ChEMBL document CHEMBL1764997, “(Z)-3-butylidenephthalide from Ligusticum porteri , an α-glucosidase inhibitor” (J Nat Prod, 2011) come the findings set out here.

The IC50 is the concentration that gives 50% inhibition. For orientation: Ki means the equilibrium dissociation constant of an inhibitor or competing ligand from its target.

Assay [1] has as its system Mus musculus. Put plainly: Antidiabetic activity in streptozotocin-induced diabetic ICR mouse assessed as change in blood glucose level at 31.2 mg/kg after 1.5 hrs by oral glucose tolerance test (RVb= 0.005 %). It counts as functional.
Assay [2] concerns Mus musculus. Put plainly: Antidiabetic activity in streptozotocin-induced diabetic ICR mouse assessed as change in blood glucose level at 10 mg/kg after 2 hrs by oral glucose tolerance test (RVb= -12.9 %). It counts as functional.
Assay [3] has as its system Mus musculus. Put plainly: Antihyperglycemic activity in ICR mouse assessed as change in blood glucose level at 10 mg/kg after 2 hrs by oral glucose tolerance test (RVb= -12 %). Format: functional.
The subject of assay [4] is Mus musculus. Put plainly: Antidiabetic activity in streptozotocin-induced diabetic ICR mouse assessed as change in blood glucose level at 56.2 mg/kg after 1.5 hrs by oral glucose tolerance test (RVb= 0.005 %). Format: functional.
The species entered for assay [5] is Mus musculus. Put plainly: Inhibition of alpha-glucosidase in streptozotocin-induced diabetic ICR mouse intestine assessed as lowering of blood glucose levels. Format: functional, organism-based. In short, it runs like this:
(§1)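 NAD (40 mg/kg ip) then STZ (100 mg/kg ip, 15 min later) diabetic male ICR mice, glucose >140 mg/dL after 7 days. Animals fasted 12 h, dosed orally in 0.05% Tween 80/saline, and given oral sucrose 2 g/kg 30 min later.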

Assay [6] relates to Mus musculus. Put plainly: Antidiabetic activity in streptozotocin-induced diabetic ICR mouse assessed as change in blood glucose level at 10 mg/kg after 1.5 hrs by oral glucose tolerance test (RVb= 0.005 %). It counts as functional.
In assay [7] the test system is Mus musculus. Put plainly: Antidiabetic activity in streptozotocin-induced diabetic ICR mouse assessed as change in blood glucose level at 31.2 mg/kg after 0.5 hr by oral glucose tolerance test (RVb= 51.9 %). It counts as functional.
The subject of assay [8] is Mus musculus. Put plainly: Antihyperglycemic activity in ICR mouse assessed as change in blood glucose level at 20 mg/kg after 2 hrs by oral glucose tolerance test (RVb= -12 %). It counts as functional.
The test system of assay [9] is Mus musculus. Put plainly: Antidiabetic activity in streptozotocin-induced diabetic ICR mouse assessed as change in blood glucose level at 56.2 mg/kg after 2 hrs by oral glucose tolerance test (RVb= -12.9 %). It counts as functional.
The test system of assay [10] is Mus musculus. Put plainly: Antidiabetic activity in streptozotocin-induced diabetic ICR mouse assessed as change in blood glucose level at 10 mg/kg after 0.5 hr by oral glucose tolerance test (RVb= 51.9 %). Format: functional.
The test system of assay [11] is Mus musculus. Put plainly: Antihyperglycemic activity in ICR mouse assessed as change in blood glucose level at 10 mg/kg after 0.5 hr by oral glucose tolerance test (RVb= 59 %). It counts as functional.
The subject of assay [12] is Mus musculus. Put plainly: Antidiabetic activity in streptozotocin-induced diabetic ICR mouse assessed as change in blood glucose level at 56.2 mg/kg after 1 hr by oral sucrose tolerance test (RVb= 11.4 %). It counts as functional. In short, it runs like this: as §1
Assay [13] deals with Mus musculus. Put plainly: Antidiabetic activity in streptozotocin-induced diabetic ICR mouse assessed as change in blood glucose level at 10 mg/kg after 2 hrs by oral sucrose tolerance test (RVb= -4.3 %). It counts as functional. In short, it runs like this:
as §1

The subject of assay [14] is Mus musculus. Put plainly: Antidiabetic activity in streptozotocin-induced diabetic ICR mouse assessed as change in blood glucose level at 56.2 mg/kg after 1.5 hrs by oral sucrose tolerance test (RVb= 6.1 %). Format: functional. In short, it runs like this: as §1
In assay [15] the test system is Mus musculus. Put plainly: Antidiabetic activity in streptozotocin-induced diabetic ICR mouse assessed as change in blood glucose level at 10 mg/kg after 0.5 hr by oral sucrose tolerance test (RVb= 56 %). It counts as functional. The gist of the method: as §1
In assay [16] the test system is Mus musculus. Put plainly: Antidiabetic activity in streptozotocin-induced diabetic ICR mouse assessed as change in blood glucose level at 56.2 mg/kg after 1 hr by oral glucose tolerance test (RVb= 10.3 %). Format: functional.
Assay [17] has as its system Mus musculus. Put plainly: Antihyperglycemic activity in ICR mouse assessed as change in blood glucose level at 20 mg/kg after 1.5 hrs by oral glucose tolerance test (RVb= 2.5 %). Format: functional.
For assay [18], the system named is Mus musculus. Put plainly: Antihyperglycemic activity in ICR mouse assessed as change in blood glucose level at 10 mg/kg after 1.5 hrs by oral glucose tolerance test (RVb= 2.5 %). It counts as functional.
For assay [19], the system named is Mus musculus. Put plainly: Antidiabetic activity in streptozotocin-induced diabetic ICR mouse assessed as change in blood glucose level at 10 mg/kg after 1 hr by oral glucose tolerance test (RVb= 10.3 %). Format: functional.
In assay [20] the test system is Mus musculus. Put plainly: Antidiabetic activity in streptozotocin-induced diabetic ICR mouse assessed as change in blood glucose level at 31.2 mg/kg after 2 hrs by oral glucose tolerance test (RVb= -12.9 %). Format: functional.
Another assay has as its target Alpha-glucosidase MAL62 (Saccharomyces cerevisiae, UniProt P07265). Put plainly: (§2) Inhibition of yeast alpha-glucosidase assessed as inhibition of p-nitrophenyl-alpha-D-glucopyranoside substrate hydrolysis after 35 mins by spectroscopy.
Assay [21] concerns the target Alpha-glucosidase MAL62 (Saccharomyces cerevisiae) (UniProt P07265). The assay is described as §2.
The test system of assay [22] is Mus musculus. Put plainly: Antidiabetic activity in streptozotocin-induced diabetic ICR mouse assessed as change in blood glucose level at 10 mg/kg after 1 hr by oral sucrose tolerance test (RVb= 11.4 %). It counts as functional. The gist of the method: as §1
In assay [23] the test system is Mus musculus. Put plainly: Antidiabetic activity in streptozotocin-induced diabetic ICR mouse assessed as change in blood glucose level at 31.2 mg/kg after 1 hr by oral glucose tolerance test (RVb= 10.3 %). It counts as functional.
Assay [24] concerns Mus musculus. Put plainly: Antihyperglycemic activity in ICR mouse assessed as change in blood glucose level at 20 mg/kg after 0.5 hr by oral glucose tolerance test (RVb= 59 %). It counts as functional.
The subject of assay [25] is Mus musculus. Put plainly: Antidiabetic activity in streptozotocin-induced diabetic ICR mouse assessed as change in blood glucose level at 56.2 mg/kg after 2 hrs by oral sucrose tolerance test (RVb= -4.3 %). Format: functional. The gist of the method: as §1
Assay [26] concerns Mus musculus. Put plainly: Antidiabetic activity in streptozotocin-induced diabetic ICR mouse assessed as change in blood glucose level at 56.2 mg/kg after 0.5 hr by oral glucose tolerance test (RVb= 51.9 %). It counts as functional.
The test system of assay [27] is Mus musculus. Put plainly: Antidiabetic activity in streptozotocin-induced diabetic ICR mouse assessed as change in blood glucose level at 56.2 mg/kg after 0.5 hr by oral sucrose tolerance test (RVb= 56 %). Format: functional. In short, it runs like this: as §1
For assay [28], the system named is Mus musculus. Put plainly: Antidiabetic activity in streptozotocin-induced diabetic ICR mouse assessed as change in blood glucose level at 10 mg/kg after 1.5 hrs by oral sucrose tolerance test (RVb= 6.1 %). It counts as functional. In short, it runs like this: as §1
The subject of assay [29] is Mus musculus. Put plainly: Antihyperglycemic activity in ICR mouse assessed as change in blood glucose level at 10 mg/kg after 1 hr by oral glucose tolerance test (RVb= 1.5 %). Format: functional.
The subject of assay [30] is Mus musculus. Put plainly: Antihyperglycemic activity in ICR mouse assessed as change in blood glucose level at 20 mg/kg after 1 hr by oral glucose tolerance test (RVb= 1.5 %). It counts as functional.
Assay [31] has as its system Mus musculus. Put plainly: Antidiabetic activity in streptozotocin-induced diabetic ICR mouse assessed as change in blood glucose level at 5 mg/kg after 1.5 hrs by oral sucrose tolerance test (RVb= 6.1 %). It counts as functional. In short, it runs like this:
as §1

Assay [32] has as its system Mus musculus. Put plainly: Antidiabetic activity in streptozotocin-induced diabetic ICR mouse assessed as change in blood glucose level at 5 mg/kg after 1 hr by oral sucrose tolerance test (RVb= 11.4 %). It counts as functional. The gist of the method:
as §1

Assay [33] concerns Mus musculus. Put plainly: Antidiabetic activity in streptozotocin-induced diabetic ICR mouse assessed as change in blood glucose level at 5 mg/kg after 0.5 hr by oral sucrose tolerance test (RVb= 56 %). It counts as functional. The gist of the method:
as §1

The species entered for assay [34] is Mus musculus. Put plainly: Antidiabetic activity in streptozotocin-induced diabetic ICR mouse assessed as lowering of blood glucose level by oral sucrose tolerance test. Format: functional, organism-based. In short, it runs like this: as §1
The test system of assay [35] is Mus musculus. Put plainly: Antidiabetic activity in streptozotocin-induced diabetic ICR mouse assessed as change in blood glucose level at 5 mg/kg after 2 hrs by oral sucrose tolerance test (RVb= -4.3 %). It counts as functional. The gist of the method: as §1
For assay [36], the system named is Rattus norvegicus. Put plainly: Hypoglycemic activity in rat assessed as increase in insulin concentration at 5 mg/kg, iv. It counts as functional, organism-based. Also on record: dose 5 mg/kg.
Assay [37] relates to Mus musculus. Put plainly: Antihyperglycemic activity in po dosed diabetic KK-Ay mouse model. It counts as functional, organism-based.
The subject of assay [38] is Rattus norvegicus. Put plainly: Hypoglycemic activity in rat assessed as decrease in plasma glucose at 5 mg/kg, iv. Details: dose 5 mg/kg. It counts as functional, organism-based.
In another assay the test system is L6. Put plainly: Hypoglycemic activity in rat L6 myotubes assessed as increase in 2-deoxyglucose transport at 25 uM relative to control. It counts as functional.

The source made the active and inactive calls. The rule behind the calls is not given here.

Alpha-glucosidase MAL62 (Saccharomyces cerevisiae), sequence (P07265 whole entry): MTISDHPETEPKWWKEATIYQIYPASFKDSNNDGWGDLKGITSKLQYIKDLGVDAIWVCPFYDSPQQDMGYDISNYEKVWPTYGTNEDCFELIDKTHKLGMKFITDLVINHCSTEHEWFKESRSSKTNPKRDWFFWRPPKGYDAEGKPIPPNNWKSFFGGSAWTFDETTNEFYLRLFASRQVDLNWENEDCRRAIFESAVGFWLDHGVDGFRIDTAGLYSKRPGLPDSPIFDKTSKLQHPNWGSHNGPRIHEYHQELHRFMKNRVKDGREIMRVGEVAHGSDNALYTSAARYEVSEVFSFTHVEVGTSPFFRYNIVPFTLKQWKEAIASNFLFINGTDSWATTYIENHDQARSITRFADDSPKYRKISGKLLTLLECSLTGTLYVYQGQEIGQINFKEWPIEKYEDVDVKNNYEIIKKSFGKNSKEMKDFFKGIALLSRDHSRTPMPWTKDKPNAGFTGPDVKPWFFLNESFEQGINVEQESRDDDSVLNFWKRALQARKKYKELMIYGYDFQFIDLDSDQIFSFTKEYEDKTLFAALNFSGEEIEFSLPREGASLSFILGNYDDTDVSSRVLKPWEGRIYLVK
Alpha-glucosidase MAL62, sequence (P07265 whole entry): as above

In the case of `CCCC=C1OC(=O)c2ccccc21` [(E)-BUTYLIDENEPHTHALIDE], the Activity with Mus musculus [1] is given as -0.3%; with Mus musculus [2], -7.4%; with Mus musculus [3], -42%; in the assay with Mus musculus [4], -12%; in the assay with Mus musculus [6], 1.5%; in the assay on Mus musculus [7], 27%. The Activity is listed as -23% in the assay with Mus musculus [8]; -21.7% in the assay on Mus musculus [9]; 35% in the assay on Mus musculus [10]; -9% in the assay on Mus musculus [11]; 7.6% with Mus musculus [12]; 6.7% in the assay with Mus musculus [13]. The Activity with Mus musculus [14] was 2.5%; with Mus musculus [15] it was 41%; with Mus musculus [16], -5.2%; in the assay with Mus musculus [17], -18%; in the assay on Mus musculus [18], -41%; with Mus musculus [19], 3.5%. Also, the Activity was -9.1% in the assay with Mus musculus [20]; “Dose-dependent effect” in assay [21]; 19% in the assay on Mus musculus [22]; 3.3% with Mus musculus [23]; 20% in the assay with Mus musculus [24]; 6.4% with Mus musculus [25]. The Activity is reported as 12% with Mus musculus [26]; 23% with Mus musculus [27]; 16% in the assay with Mus musculus [28]; -24% in the assay with Mus musculus [29]; -6.9% in the assay on Mus musculus [30]. Further, the inhibition entry in the assay listed under Mus musculus [5] was “Active”. For the same molecule, on Alpha-glucosidase MAL62, the concentration for half-maximal inhibition (IC50) was found to be 2.35 mM. The Ki at Alpha-glucosidase MAL62 came to 4.86 mM.
For the molecule `C[C@H]1O[C@H](O[C@H]2[C@H](O)[C@@H](O)[C@@H](O[C@H]3[C@H](O)[C@@H](O)C(O)O[C@@H]3CO)O[C@@H]2CO)[C@H](O)[C@@H](O)[C@@H]1N[C@H]1C=C(CO)[C@@H](O)[C@H](O)[C@H]1O` (some centres undefined) [ACARBOSE], the Activity in the assay on Mus musculus [31] was 6.2%; in the assay on Mus musculus [32], 0.5%; in the assay on Mus musculus [33], -0.4%; with Mus musculus [35] it was 6.8%; in [21], “Dose-dependent effect”. Also, the outcome in the assay filed under Mus musculus [34] was Active.
In the case of `C=CCc1cc(OC)c2c(c1)OCO2`, in [21], the outcome was inactive.
For `COc1cc(/C=C/C(=O)O)ccc1O` [FERULATE], the result in the assay with Rattus norvegicus [36], with Mus musculus [37] and in the assay on Rattus norvegicus [38] was Active. In addition, the “fold change (FC)” value in the assay on L6 was 2.98. Further, in [21], the outcome was inactive.
